Source: ChEMBL document CHEMBL1158394, “Diversity-oriented synthesis of furo[3,2-f]chromanes with antimycobacterial activity” (Eur J Med Chem, 2009)
Converted amounts (≈) assume the structure as drawn. The source made the active and inactive calls. No cut-off for these calls is given here.

What was measured:
[1] = tested on: Escherichia coli; experiment: Antibacterial activity against Escherichia coli CIP188631 after 24 hrs by twofold serial dilution method; type: functional, organism-based
Outline: (§1)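 LB precultures grown 24 h, diluted 1/1000 and seeded; twofold serial drug dilutions in LB; 37 °C for 24 h; growth read as optical density at 595 nm; 90% inhibitory concentration obtained by curve fitting; tetracycline positive control; duplicate in two independent experiments.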

[2] = tested on: Vero; experiment: Cytotoxicity against african green monkey Vero cells after 48 hrs by MTT assay; type: cell-based; details: Chlorocebus sabaeus
Outline: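 Vero cells seeded at 10⁵ cells/mL and preincubated 24 h at 37 °C, 5% CO₂; compounds added at various concentrations in 1% DMSO for 48 h; MTT (5 mg/mL solution) then added for 4 h at 37 °C; absorbance at 595 nm; 50% inhibitory concentration by curve fitting; duplicate in two independent experiments.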

[3] = tested on: Staphylococcus aureus; experiment: Antibacterial activity against Staphylococcus aureus ATCC 6538 after 24 hrs by twofold serial dilution method; type: functional; details: ATCC 6538, 24 h; outline: as §1
[4] = tested on: Mycobacterium tuberculosis; experiment: Antimycobacterial activity against Mycobacterium tuberculosis H37Rv after 6 days by microdilution resazurin assay; type: functional; details: 144 h
Outline: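 The M. tuberculosis H37Rv inoculum is grown in Dubos medium with 10% ADC enrichment. DMSO drug stocks (50 mg/mL) are serially diluted twofold in 96-well plates, with DMSO and isoniazid controls. Plates are sealed and held at 37 °C for 6 days, then 0.01% resazurin is added for another 24 h. MIC95 is taken at >95% growth inhibition, in µg/mL. Duplicate runs in two independent experiments.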

[5] = tested on: Mycolicibacterium smegmatis; experiment: Antimycobacterial activity against Mycobacterium smegmatis str. MC2 155 up to 100 ug/mL; type: functional, organism-based
[6] = tested on: Candida tropicalis; experiment: Antifungal activity against Candida tropicalis ATCC 66029 after 24 hrs by disk diffusion method; type: functional, organism-based
Outline: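 Kirby–Bauer disk diffusion: C. tropicalis suspension spread on solid Sabouraud plates; 6 mm paper discs impregnated with serial dilutions in DMSO placed on plates; inhibition zone diameter measured after 24 h at 30 °C; itraconazole positive control; duplicate in two independent experiments.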

[7] = tested on: Escherichia coli; experiment: Genotoxicity in Escherichia coli PQ37 assessed as DNA damage-induced beta-galactosidase release by SOS-chromotest; type: toxicity, organism-based
Outline: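 E. coli PQ37 carrying lacZ under control of the SOS gene sfiA; DNA damage induces β-galactosidase, detected by chromogenic reaction with X-gal; duplicate in two independent experiments.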

Row | Compound | Activity [1] | IC50 [2] | MIC90 [3] | MIC95 [4] | Activity [5] | diameter of the inhibition zone (DIZ) [6] | Activity [7]
1 | Cc1c2c(c3cc(-c4ccc[n+]([O-])c4)oc3c1C)CCC(C)(C)O2 | inactive | 5.6 µg/mL (≈ 17.3 µM) | 5 µg/mL (≈ 15.5 µM) | 5 µg/mL (≈ 15.5 µM) |  |  | 
2 | Cc1c2c(c3cc(-c4cnccn4)oc3c1C)CCC(C)(C)O2 | inactive |  |  | 10 µg/mL (≈ 32.4 µM) |  |  | 
3 | Cc1c2c(c3cc(-c4ccc(-c5nn[nH]n5)nc4)oc3c1C)CCC(C)(C)O2 | inactive |  |  | 10 µg/mL (≈ 26.6 µM) |  |  | 
4 | Cc1c2c(c3cc(-c4ccc(C#N)nc4)oc3c1C)CCC(C)(C)O2 | inactive |  |  | > 10 µg/mL |  |  | 
5 | Cc1c2c(c3cc(CCC(=O)N4CCOCC4)oc3c1C)CCC(C)(C)O2 | inactive |  |  | 10 µg/mL (≈ 26.9 µM) |  |  | 
6 | Cc1c2c(c3cc(Cc4ccc(Cl)cc4)oc3c1C)CCC(C)(C)O2 | inactive | > 100 µg/mL |  | 25 µg/mL (≈ 70.4 µM) |  |  | 
7 | CC1(C)C=Cc2c(ccc3oc(-c4ccncc4)cc23)O1 | inactive | 8.7 µg/mL (≈ 31.4 µM) | 5 µg/mL (≈ 18 µM) | 2.5 µg/mL (≈ 9.01 µM) |  |  | 
8 | Cc1c2c(c3cc(C4CCCO4)oc3c1C)CCC(C)(C)O2 (stereo unspecified) | inactive |  |  | > 10 µg/mL |  |  | 
9 | Cc1c2c(c3cc(-c4ccccn4)oc3c1C)CCC(C)(C)O2 | inactive |  |  | 100 µg/mL (≈ 325 µM) |  |  | 
10 | CC(=O)OCc1cc2c3c(c(C)c(C)c2o1)OC(C)(C)CC3 | inactive |  |  | 10 µg/mL (≈ 33.1 µM) |  |  | 
11 | Cc1c(C)c2c(c(C)c1O)CCC(C)(C)O2 [APC-100] | inactive |  |  | 10 µg/mL (≈ 45.4 µM) |  |  | 
12 | CC(=O)OCCCc1c(-c2cccnc2)oc2ccc3c(c12)CCC(C)(C)O3 | inactive | 17.5 µg/mL (≈ 46.1 µM) |  |  |  |  | 
13 | Cc1c(C)c2c(c(C)c1O)CC[C@@](C)(CCC[C@H](C)CCC[C@H](C)CCCC(C)C)O2 [ALPHA-TOCOPHEROL] | inactive |  |  | 10 µg/mL (≈ 23.2 µM) |  |  | 
14 | Cc1c2c(c3cc(CCc4cccnc4)oc3c1C)CCC(C)(C)O2 | inactive | 7.3 µg/mL (≈ 21.8 µM) | 5 µg/mL (≈ 14.9 µM) | 5 µg/mL (≈ 14.9 µM) |  |  | 
15 | Cc1c2c(c3cc(Cc4cccnc4)oc3c1C)CCC(C)(C)O2 | inactive | 6.4 µg/mL (≈ 19.9 µM) | 5 µg/mL (≈ 15.6 µM) | 3 µg/mL (≈ 9.33 µM) |  |  | 
16 | Cc1c2c(c3cc(-c4cccs4)oc3c1C)CCC(C)(C)O2 | inactive | > 100 µg/mL |  | 6.2 µg/mL (≈ 19.8 µM) | inactive |  | 
17 | CC1(C)CCc2c(ccc3oc(-c4ccncc4)c(CCCO)c23)O1 | inactive | > 25 µg/mL |  | 5 µg/mL (≈ 14.8 µM) |  |  | 
18 | CC(=O)OCCCc1c(-c2ccncc2)oc2ccc3c(c12)CCC(C)(C)O3 | inactive | 14.9 µg/mL (≈ 39.3 µM) | 5 µg/mL (≈ 13.2 µM) |  |  |  | 

Row | Compound | Activity [1] | IC50 [2] | MIC90 [3] | MIC95 [4] | Activity [5] | diameter of the inhibition zone (DIZ) [6] | Activity [7]
19 | Cc1c2c(c3cc(Cc4cccs4)oc3c1C)CCC(C)(C)O2 | inactive |  |  | 12.5 µg/mL (≈ 38.3 µM) | inactive |  | 
20 | Cc1c2c(c3cc(-c4cccnc4)oc3c1C)CCC(C)(C)O2 | inactive |  |  | 5 µg/mL (≈ 16.3 µM) |  |  | 
21 | CC(=O)OCCCc1c(Br)oc2ccc3c(c12)CCC(C)(C)O3 | inactive |  |  |  |  |  | 
22 | COC(=N)c1ccc(-c2cc3c4c(c(C)c(C)c3o2)OC(C)(C)CC4)cn1 | inactive | 3.6 µg/mL (≈ 9.88 µM) | 5 µg/mL (≈ 13.7 µM) | 0.6 µg/mL (≈ 1.65 µM) |  |  | 
23 | CC1(C)CCc2c(ccc3oc(-c4cccnc4)c(CCCO)c23)O1 | inactive | > 25 µg/mL |  | 5 µg/mL (≈ 14.8 µM) |  |  | 
24 | CC1(C)C=Cc2c(ccc3c2C2CCCOC2O3)O1 (stereo unspecified) | inactive |  |  | 250 µg/mL (≈ 968 µM) |  |  | 
25 | CC1(C)CCc2c(ccc3oc4ccccc4c23)O1 | inactive | 100 µg/mL (≈ 396 µM) |  | 10 µg/mL (≈ 39.6 µM) |  |  | 
26 | Cc1c2c(c3cc(/C=C/c4cccnc4)oc3c1C)CCC(C)(C)O2 | inactive | > 100 µg/mL |  | 5 µg/mL (≈ 15 µM) |  |  | 
27 | Cc1c2c(c3cc(-c4cccnc4)oc3c1C)C(=O)CC(C)(C)O2 | inactive |  |  | > 10 µg/mL |  |  | 
28 | Cc1c2c(c3cc(CC#N)oc3c1C)CCC(C)(C)O2 | inactive |  |  | > 10 µg/mL |  |  | 
29 | Cc1c2c(c3cc(-c4ccc(Cl)nc4)oc3c1C)CCC(C)(C)O2 | inactive |  |  | > 10 µg/mL |  |  | 
30 | Cc1c2c(c3cc(CCC(=O)N4CCN(C)CC4)oc3c1C)CCC(C)(C)O2 | inactive |  |  | > 10 µg/mL |  |  | 
31 | Cc1c2c(c3cc(-c4ccc(NCCCN(C)C)nc4)oc3c1C)CCC(C)(C)O2 | inactive | 1.6 µg/mL (≈ 3.93 µM) | 5 µg/mL (≈ 12.3 µM) | 3 µg/mL (≈ 7.36 µM) |  | Active | Toxic
32 | Cc1c(-c2ccncc2)oc2ccc3c(c12)C=CC(C)(C)O3 | inactive | 12.8 µg/mL (≈ 43.9 µM) | 5 µg/mL (≈ 17.2 µM) | 5 µg/mL (≈ 17.2 µM) |  |  | 
33 | Cc1c2c(c3cc(CCC(=O)N4CCCC4)oc3c1C)CCC(C)(C)O2 | inactive |  |  | 10 µg/mL (≈ 28.1 µM) |  |  | 
34 | NNC(=O)c1ccncc1 [ISONIAZID] | inactive | > 500 µg/mL |  | 0.25 µg/mL (≈ 1.82 µM) |  |  | 
35 | Cc1c2c(c3cc(-c4ccncc4)oc3c1C)CCC(C)(C)O2 | inactive | 5.1 µg/mL (≈ 16.6 µM) |  | 2.5 µg/mL (≈ 8.13 µM) |  |  | 
